Measurements published in ChEMBL document CHEMBL4024792, “(N-Hydroxycarbonylbenylamino)quinolines as Selective Histone Deacetylase 6 Inhibitors Suppress Growth of Multiple Myeloma in Vitro and in Vivo” (J Med Chem, 2018).
Activity calls are given as the source filed them. The rule behind the calls is not given here.

Experiments:
[1] = tested on: U-266; assay: Induction of apoptosis in human U266 cells at 5 uM after 24 hrs in presence of bortezomib by Annexin V/propidium iodide staining based flow cytometry; assay type: functional, cell-based
[2] = tested on: RPMI-8226; assay: Cell cycle arrest in human RPMI8226 cells assessed as accumulation at G0/G1 phase at 5 uM after 24 hrs by propidium iodide staining based flow cytometry (reference value: 44.67%); assay type: functional
[3] = tested on: NCI-H929; assay: Cell cycle arrest in human NCI-H929 cells assessed as accumulation at G0/G1 phase at 5 uM after 24 hrs by propidium iodide staining based flow cytometry (reference value: 49.39%); assay type: functional
[4] = tested on: Salmonella typhimurium; assay: Mutagenicity in Salmonella typhimurium TA98 assessed as increase in number of revertant colonies at 3 to 3000 ug/plate in presence of S9 fraction by Ames test; assay type: toxicity; conditions: salmonella enterica subsp. enterica serovar typhimurium
In short: (§1)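 Ames test, TA98 and TA100. Overnight broth cultures preincubated 20 min at 35-37 °C with compound (DMSO stock) plus Aroclor 1254-induced rat liver S9 mix or PBS, then plated in top agar with 0.05 mM histidine/biotin. Final 3-3000 µg/plate; revertants counted after 72 h at 37 °C. ≥3-fold over vehicle = mutagenic; ≤50% = cytotoxic.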

[5] = tested on: RPMI-8226; assay: Cell cycle arrest in human RPMI8226 cells assessed as accumulation at G0/G1 phase at 5 uM after 24 hrs in presence of bortezomib by propidium iodide staining based flow cytometry (reference value: 44.67%); assay type: functional
[6] = tested on: NCI-H929; assay: Cell cycle arrest in human NCI-H929 cells assessed as accumulation at G2/M phase at 5 uM after 24 hrs in presence of bortezomib by propidium iodide staining based flow cytometry (reference value: 31.63%); assay type: functional
[7] = tested on: NCI-H929; assay: Induction of apoptosis in human NCI-H929 cells at 5 uM after 24 hrs by Annexin V/propidium iodide staining based flow cytometry; assay type: functional, cell-based
[8] = tested on: U-266; assay: Cell cycle arrest in human U266 cells assessed as accumulation at sub-G1 phase at 5 uM after 24 hrs by propidium iodide staining based flow cytometry (reference value: 10.76%); assay type: functional
[9] = tested on: RPMI-8226; assay: Cell cycle arrest in human RPMI8226 cells assessed as accumulation at sub-G1 phase at 5 uM after 24 hrs by propidium iodide staining based flow cytometry (reference value: 12.25%); assay type: functional
[10] = tested on: Mus musculus; assay: Toxicity in nude mouse xenografted with human RPMI8226 cells assessed as change in body weight at 30 mg/kg, iv or ip administered for 5 days followed by 2 days off for 35 days; assay type: organism-based; conditions: in vivo
In short: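 Male 8-week nude mice implanted sc with 1×10^7 RPMI 8226 cells, randomized at ~200 mm3 (n = 8). […] Vehicle: 0.5% EtOH/0.5% Cremophor in 5% dextran.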

[11] = Intrinsic clearance in Sprague-Dawley rat hepatocytes at 10 uM by LC-MS/MS analysis; assay type: ADME, cell-based, Hepatocyte; conditions: read-out: CLH
In short: (§2)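 Cryopreserved hepatocytes (Sprague-Dawley rat, beagle dog, human) incubated with compound at 10 µM, 37 °C, for up to 4 h. About 0.5×10^6 cells/well for rat and dog, 0.24×10^6 for human.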

[12] = tested on: RPMI-8226; assay: Cell cycle arrest in human RPMI8226 cells assessed as accumulation at G2/M phase at 5 uM after 24 hrs in presence of bortezomib by propidium iodide staining based flow cytometry (reference value: 23.94%); assay type: functional
[13] = Half life in human hepatocytes at 10 uM by LC-MS/MS analysis; assay type: ADME, cell-based, Hepatocyte
In short: (§3)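 Substrate depletion in cryopreserved hepatocytes (male SD rat, male beagle dog, human). Compound at 10 µM incubated at 37 °C for up to 4 h. Cell density approximately 0.5 × 10^6 hepatocytes/well for rat and dog, 0.24 × 10^6/well for human. Half-life and CLint derived from depletion; % remaining at 60 min also reported.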

[14] = tested on: RPMI-8226; assay: Induction of apoptosis in human RPMI8226 cells at 5 uM after 24 hrs in presence of bortezomib by Annexin V/propidium iodide staining based flow cytometry; assay type: functional, cell-based
[15] = tested on: U-266; assay: Cell cycle arrest in human U266 cells assessed as accumulation at S phase at 5 uM after 24 hrs in presence of bortezomib by propidium iodide staining based flow cytometry (reference value: 14.05%); assay type: functional
[16] = tested on: NCI-H929; assay: Cell cycle arrest in human NCI-H929 cells assessed as accumulation at G2/M phase at 5 uM after 24 hrs by propidium iodide staining based flow cytometry (reference value: 31.63%); assay type: functional
[17] = tested on: RPMI-8226; assay: Cell cycle arrest in human RPMI8226 cells assessed as accumulation at S phase at 5 uM after 24 hrs by propidium iodide staining based flow cytometry (reference value: 19.53%); assay type: functional
[18] = Intrinsic clearance in human hepatocytes at 10 uM by LC-MS/MS analysis; assay type: ADME, cell-based, Hepatocyte; conditions: read-out: CLH; in short: as §2
[19] = tested on: NCI-H929; assay: Cell cycle arrest in human NCI-H929 cells assessed as accumulation at S phase at 5 uM after 24 hrs by propidium iodide staining based flow cytometry (reference value: 13.5%); assay type: functional
[20] = Apparent permeability from basolateral to apical side in human Caco2 cells assessed as drug recovery at 10 uM after 2 hrs by LC-MS/MS analysis; assay type: ADME, cell-based; conditions: Caco-2, read-out: Drug recovery
In short: (§4)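 Caco-2 cells seeded at 8.4 × 10^4 cells/cm2 on polycarbonate inserts for 21 days. For A→B, donor was apical (HBSS/MES pH 6.5, 10 µM compound) and receiver basolateral (HBSS/HEPES pH 7.4). For B→A, donor was basolateral (HBSS/HEPES pH 7.4, 10 µM) and receiver apical (HBSS/MES pH 6.5). Incubated at 37 °C for 2 h. Receiver sampled at 30, 60, 90 and 120 min, donor at 0 and 120 min.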

[21] = tested on: U-266; assay: Cell cycle arrest in human U266 cells assessed as accumulation at G0/G1 phase at 5 uM after 24 hrs by propidium iodide staining based flow cytometry (reference value: 40.29%); assay type: functional
[22] = Half life in beagle dog hepatocytes at 10 uM by LC-MS/MS analysis; assay type: ADME, cell-based, Canis lupus familiaris, Hepatocyte; in short: as §3
[23] = tested on: Salmonella typhimurium; assay: Mutagenicity in Salmonella typhimurium TA98 assessed as increase in number of revertant colonies at 3 to 3000 ug/plate in absence of S9 fraction by Ames test; assay type: toxicity; conditions: salmonella enterica subsp. enterica serovar typhimurium; in short: as §1
[24] = Apparent permeability from basolateral to apical side in human Caco2 cells at 10 uM after 2 hrs by LC-MS/MS analysis; assay type: ADME, cell-based; conditions: Caco-2; in short: as §4
[25] = Intrinsic clearance in beagle dog hepatocytes at 10 uM by LC-MS/MS analysis; assay type: ADME, cell-based, Canis lupus familiaris, Hepatocyte; conditions: read-out: CLH; in short: as §2

- CLint scaled at 10 µM [11]: 151 mL/min/kg
- half-life at 10 µM [13]: 240 min
- CLint scaled at 10 µM [18]: 32.5 mL/min/kg
- recovery at 2 h, 10 µM [20]: 69%
- half-life at 10 µM [22]: 118 min
- Papp B→A at 2 h, 10 µM [24]: 20.1 ×10⁻⁶ cm/s
- CLint scaled at 10 µM [25]: 39.6 mL/min/kg
SMILES: O=C(NO)c1ccc(CNc2cccc3cccnc23)cc1
- Activity [1]: Active
- Activity [2]: 41.95%
- Activity [3]: 35.59%
- Activity [4]: Non-Toxic
- Activity [5]: 6.3%
- Activity [6]: 1.73%
- Activity [7]: Active
- Activity [8]: 17.82%
- Activity [9]: 12.88%
- Activity [10]: Non-Toxic
- Activity [12]: 2.33%
- Activity [14]: Active
- Activity [15]: 7.56%
- Activity [16]: 31.28%
- Activity [17]: 15.19%
- Activity [19]: 8.55%
- Activity [21]: 52.88%
- Activity [23]: Non-Toxic
